Measured values published in ChEMBL document CHEMBL4330182, “Advance of Seriniquinone Analogues as Melanoma Agents” (ACS Med Chem Lett, 2019).
In brackets after ≈: the same amount, converted by molar mass. Activity calls are given as the source filed them. The rule behind the calls is not given here.

Key:
SK-MEL-28 [1] = assay: Induction of DCD mRNA expression in human SK-MEL-28 cells at 30 to 100 nM after 24 hrs by RT-qPCR method; type: functional, cell-based
[2] = Stability of the compound in pH 7.2 PBS buffer at 23 degC for 1 month by NMR analysis; type: physicochemical; details: pH 7.2, 730.5 h
Procedure, shortened: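 Purity was followed by NMR in PBS pH 7.2 for 1 month at 23 °C, and in cell culture medium at 37 °C for 48 h (limit of testing).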

[3] = Stability of the compound in pH 7.2 PBS buffer at 37 degC for 48 hrs by NMR analysis; type: physicochemical; details: pH 7.2, 48 h
HCT-116 [4] = assay: Induction of DCD mRNA expression in human HCT116 cells at 1 to 10 uM after 24 hrs by RT-qPCR method; type: functional, cell-based
[5] = Solubility of the compound in pH 7.2 solution; type: physicochemical; details: buffer
Procedure, shortened: (§1)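 Solubility S was determined in buffer at pH 6.5 for the parent series and regioisomer mixtures, and at pH 7.2 for the phenol/carbamate series.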

HCT-116 [6] = assay: Cytotoxicity against human HCT116 cells after 72 hrs by MTT assay; type: functional, cell-based; details: HCT-116, 72 h
Malme-3M [7] = assay: Induction of DCD mRNA expression in human MALME-3M cells at 30 to 100 nM after 24 hrs by RT-qPCR method; type: functional, cell-based
Malme-3M [8] = assay: Cytotoxicity against human MALME-3M cells after 72 hrs by MTT assay; type: functional, cell-based
SK-MEL-28 [9] = assay: Cytotoxicity against human SK-MEL-28 cells after 72 hrs by MTT assay; type: functional, cell-based; details: SK-MEL-28, 72 h
[10] = Stability of the compound at 23 degC for 3 months at solid state; type: physicochemical; details: 2191.5 h
Calf thymus DNA [11] = assay: Binding affinity to calf thymus DNA at 60 uM by fluorescence spectral analysis; type: nucleic-acid assay; details: Bos taurus
Procedure, shortened: (§2)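 Fluorescence emission spectra recorded while calf thymus DNA was titrated into the compound solution. […] Binding was judged by attenuation (quench) of emission on DNA addition.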

[12] = Solubility of the compound in pH 6.5 solution; type: physicochemical; details: buffer; procedure, shortened: as §1
Calf thymus DNA [13] = assay: Binding affinity to calf thymus DNA at 20 uM by fluorescence spectral analysis; type: nucleic-acid assay; details: Bos taurus; procedure, shortened: as §2
HCT-116 [14] = assay: Induction of oxidative stress in human HCT116 cells at 100 uM after 1 hr by CellROX green/NucBlue staining based confocal microscopic method; type: cell-based; details: hct-116, 1 h
Procedure, shortened: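 HCT-116 cells were stained with CellROX Green for reactive oxygen species and counterstained with NucBlue for nuclei. Imaging was by confocal microscopy, scoring green fluorescent mitochondria as the oxidative-stress read-out.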

[15] = Drug metabolism in aqueous media assessed as 2-hydroxydinaphtho[2,3-b:2',3'-d]thiophene-5,7,12,13-tetraone formation by NMR analysis
Procedure, shortened: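 DMSO stocks of the carbamate at 1.0 or 0.5 mg/mL were diluted 20-fold into PBS pH 7.2. Samples were held 24 h at 23 °C, and hydrolytic release of the phenol (purple salt) was monitored.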

Stability [2] | Stability [3] | solubility [5] [µM] | Stability [10] | Activity (Calf thymus DNA [11]) | solubility [12] [µM] | Activity (Calf thymus DNA [13]) | SMILES | Activity (SK-MEL-28 [1]) | Activity (HCT-116 [4]) | IC50 (HCT-116 [6]) [nM] | Activity (Malme-3M [7]) | IC50 (Malme-3M [8]) [nM] | IC50 (SK-MEL-28 [9]) [nM] | Activity (HCT-116 [14]) | Drug metabolism [15]
Stable | Stable | 0.4 (≈ 0.144 µg/mL) | Stable | – | – | – | O=c1c2ccccc2c(=O)c2c1sc1c(=O)c3ccc(O)cc3c(=O)c12 | Active | Active | 1450 | Active | 220 | 330 | – | –
– | – | – | – | inactive | 0.06 (≈ 0.0207 µg/mL) | – | O=c1c2ccccc2c(=O)c2c1sc1c(=O)c3ccccc3c(=O)c12 | Active | Active | 1290 | Active | 50 | 360 | – | –
– | – | – | – | – | 0.09 (≈ 0.0295 µg/mL) | – | O=c1c2ccccc2c(=O)c2c1oc1c(=O)c3ccccc3c(=O)c12 | – | – | 4080 | – | 1110 | 3470 | – | –
Stable | Stable | 8.2 (≈ 3.07 µg/mL) | Stable | – | – | – | COc1ccc2c(=O)c3sc4c(=O)c5ccccc5c(=O)c4c3c(=O)c2c1 | – | – | 8160 | – | 60 | 7000 | – | –
– | – | – | – | – | – | Active | COc1cccc2c1C(=O)c1c(O)c3c(c(O)c1C2=O)C[C@@](O)(C(=O)CO)C[C@@H]3O[C@H]1C[C@H](N)[C@H](O)[C@H](C)O1 [DOXORUBICIN] | – | – | – | – | 500 | 3000 | – | –
– | – | – | – | – | 0.5 (≈ 0.173 µg/mL) | – | O=c1c2ccccc2c(=O)c2c1sc1c(=O)c3ncccc3c(=O)c12 | – | – | 540 | – | 100 | 2150 | – | –
– | – | 24.6 (≈ 11.3 µg/mL) | Stable | inactive | – | – | CCCCNC(=O)Oc1ccc2c(=O)c3sc4c(=O)c5ccccc5c(=O)c4c3c(=O)c2c1 | Active | Active | 750 | Active | 60 | 1800 | Non-Toxic | Metabolite detected
– | – | – | – | – | 0.4 (≈ 0.131 µg/mL) | – | O=c1c2ccccc2c(=O)c2c1[nH]c1c(=O)c3ccccc3c(=O)c12 | – | – | 4240 | – | 2030 | 4300 | – | –
